Assay [1] concerns the target LL-diaminopimelate aminotransferase, chloroplastic (Arabidopsis thaliana) (UniProt Q93ZN9). The experiment in a line: Inhibition of Arabidopsis thaliana LL-DAP-AT expressed in Escherichia coli at 10 uM by aminobenzaldehyde-based assay. In outline:
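Robotic 96-well screen against C-terminal His6-tagged A. thaliana LL-DAP-AT (0.0043 mg/mL final) in 100 mM HEPES-KOH pH 7.6, with 8.5 mM 2-oxoglutarate, 7 mM OAB and 2.0 mM LL-DAP final. Inhibitor 10 µM final in DMSO, assuming MW 500. Absorbance at 440 nm read in triplicate before enzyme addition and after 3 h at room temperature. Activity taken relative to no-inhibitor wells; no-enzyme wells served as blank.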

Assay [2] has as its target LL-diaminopimelate aminotransferase, chloroplastic (Arabidopsis thaliana, UniProt Q93ZN9). The experiment in a line: Inhibition of Arabidopsis thaliana LL-DAP-AT expressed in Escherichia coli by aminobenzaldehyde-based assay. As to conditions: read-out: IC50. In outline: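 His6-tagged A. thaliana LL-DAP-AT (0.0043 mg/mL final) in 1 mL cuvettes with 100 mM HEPES-KOH pH 7.6, 8.5 mM 2-OG, 7 mM OAB and 2.0 mM LL-DAP. Inhibitor at 5–200 µM final, added in 50 µL DMSO. A440 followed for 200 min, read every 2 min.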

The target in assay [3] is LL-diaminopimelate aminotransferase, chloroplastic (Arabidopsis thaliana) (UniProt Q93ZN9). Nature of the assay: Inhibition of Arabidopsis thaliana LL-DAP-AT expressed in Escherichia coli assessed as time independent type of inhibition by aminobenzaldehyde-based assay. In outline: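 Enzyme (100 µL) and inhibitor (50 µL) were preincubated for six different times, then added to 850 µL of OAB-coupled substrate buffer. Inhibitor level was chosen from the IC50. A440 recorded as in the IC50 assay, with positive and no-enzyme controls. Time independence was judged by whether percent inhibition changed with preincubation time.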

Assay [4] has as its system Escherichia coli. The experiment in a line: Antimicrobial activity against Escherichia coli DH5alpha at <200 ug/mL. It is filed as functional, organism-based. In outline: (§1)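 Soft agar overlay (0.75% w/v) seeded with 1% overnight culture of indicator strain, poured over 1.5% w/v solid agar; LB medium for Gram-negative, M17 for Gram-positive. 10 µL of test solution spotted and air-dried, with solvent controls (acetonitrile or methanol). Incubated overnight, 37 °C Gram-negative, 30 °C Gram-positive; scored for growth-inhibition halos.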

The subject of assay [5] is Pseudomonas aeruginosa. The experiment in a line: Antimicrobial activity against Pseudomonas aeruginosa ATCC 15442 at <200 ug/mL. It is filed as functional, organism-based. In outline: as §1
Assay [6] has as its system Salmonella typhimurium. Nature of the assay: Antimicrobial activity against Salmonella Typhimurium ATCC 23564 at <200 ug/mL. It is filed as functional, organism-based. The following applies: Salmonella enterica subsp. enterica serovar Typhimurium. In outline: as §1
Assay [7] deals with Staphylococcus aureus. The experiment in a line: Antimicrobial activity against Staphylococcus aureus ATCC 25923 at <200 ug/mL. Type of assay: functional, organism-based. In outline: as §1
Assay [8] has as its system Carnobacterium divergens. The experiment in a line: Antimicrobial activity against Carnobacterium divergens LV13 at <200 ug/mL. Type of assay: functional, organism-based. In outline: as §1
The target of assay [9] is LL-diaminopimelate aminotransferase, chloroplastic (Arabidopsis thaliana) (UniProt Q93ZN9). Nature of the assay: Inhibition of Arabidopsis thaliana LL-DAP-AT expressed in Escherichia coli assessed as time dependent type of inhibition by aminobenzaldehyde-based assay. In outline: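 Recombinant C-terminal His6-tagged enzyme (0.043 mg/mL, 100 µL) preincubated with 50 µL inhibitor (stock chosen from IC50 measurements) for six different times. Mixture then added to 850 µL substrate buffer: 100 mM HEPES-KOH pH 7.6, 2-oxoglutarate, 2-aminobenzaldehyde, racemic DAP. Absorbance at 440 nm recorded for 200 min. Percentage inhibition compared across preincubation times; no-inhibitor and no-enzyme controls included.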

Activity calls are given as the source filed them. The calls are words filed in the database; no cut-off is given here.

Sequence of LL-diaminopimelate aminotransferase, chloroplastic (Arabidopsis thaliana) (Q93ZN9 whole entry): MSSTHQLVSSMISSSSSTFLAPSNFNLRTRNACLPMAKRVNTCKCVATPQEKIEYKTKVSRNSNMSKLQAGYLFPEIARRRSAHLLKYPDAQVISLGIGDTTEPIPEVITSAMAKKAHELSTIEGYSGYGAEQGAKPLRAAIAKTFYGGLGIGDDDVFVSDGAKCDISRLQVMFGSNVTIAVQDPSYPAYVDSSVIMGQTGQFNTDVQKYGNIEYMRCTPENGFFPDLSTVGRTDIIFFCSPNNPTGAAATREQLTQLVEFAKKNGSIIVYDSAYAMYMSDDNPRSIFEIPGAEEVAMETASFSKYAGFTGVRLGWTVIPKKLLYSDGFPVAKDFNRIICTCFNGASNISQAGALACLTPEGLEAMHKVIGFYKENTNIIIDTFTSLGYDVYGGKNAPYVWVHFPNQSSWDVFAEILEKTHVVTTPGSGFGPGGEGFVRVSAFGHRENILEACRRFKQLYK
Sequence of LL-diaminopimelate aminotransferase, chloroplastic (Q93ZN9 whole entry): as above

In assay [1], `O=C1OC(c2ccccc2)=C/C1=N\Nc1ccccc1C(=O)O` registered an inhibition of 16%. Also, the IC50 in assay [2] amounted to 39 µM. Moreover, the inhibition result in [3] is “Active”. Moreover, the inhibition result in assay [4], in assay [5], in assay [6], in [7] and in [8] was “inactive” each time.
In assay [1], `O=C(Cn1c(/C=C2/C(=O)NC(=S)N(c3ccccc3)C2=O)cc2ccccc21)Nc1ccccc1` came in with an inhibition of 45%. For the same compound, the IC50 in assay [2] amounted to 33 µM. Moreover, in [9], the inhibition entry was “Active”.
`Cc1cc(C=C2C(=O)NC(=S)NC2=O)c(C)n1C` showed an inhibition in assay [1] of 15%. Moreover, the 50% inhibitory concentration (IC50) in assay [2] worked out at 25 µM. In addition, the inhibition entry in assay [3] is “Active”. Further, the inhibition result in assay [4], in assay [5], in assay [6], in [7] and in [8] was “inactive” throughout.

The values above are taken from ChEMBL document CHEMBL1157640, “Exploration of inhibitors for diaminopimelate aminotransferase” (Bioorg Med Chem, 2010).
